APJ ag = APJ receptor agonism. 0.11% of 330,000 active. CHO-K1 APJ PathHunter beta-arrestin, luminescence; 0% DMSO wells, 100% apelin. P35414. AID 2520. activation, % at 20 µM;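 active means activation more than six SD over the plate average, tested at 20 µM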;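 further: 0% = DMSO alone and 100% = apelin-13 at 10 nM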
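Test system: CHO-K1 APJ beta-arrestin complementation cell line. Amount: cell density 1000 per well. Controls: DMSO negative, 10 nM Apelin-13 positive. Signal: luminescent beta-gal fragment complementation, chemiluminescent substrate. Read-out basis: agonist-driven arrestin binding to APJ. Timing: compound stimulation 90 min at 25 °C, detection 60 min.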
EBI2 block = blocks human EBI2 receptor beta-arrestin signaling. AID 651636. 0.81% of 360,000 active. EBI2 beta-arrestin recruitment, luminescence, 7a,25-OHC stimulated. P32249. inhibition, % at 5 µM; in the data active means inhibition above about 38%;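 further: enzyme fragment complementation signal reports receptor beta-arrestin coupling in cells; 0% = agonist plus DMSO wells and 100% = wells without agonist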
Target sequence (P32249 whole entry, looked up, the tested form may be a part): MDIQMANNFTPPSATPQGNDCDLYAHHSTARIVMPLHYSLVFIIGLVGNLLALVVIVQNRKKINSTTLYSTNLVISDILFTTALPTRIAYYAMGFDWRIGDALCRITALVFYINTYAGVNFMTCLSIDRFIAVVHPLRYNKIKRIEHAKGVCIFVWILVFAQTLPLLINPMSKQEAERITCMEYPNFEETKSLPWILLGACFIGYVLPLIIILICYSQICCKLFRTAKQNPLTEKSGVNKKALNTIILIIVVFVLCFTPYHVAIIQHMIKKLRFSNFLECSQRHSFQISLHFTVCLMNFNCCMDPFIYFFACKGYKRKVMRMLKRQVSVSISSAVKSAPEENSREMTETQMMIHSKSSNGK
CCR6 antagonist = blocks CCL20-driven beta-arrestin recruitment at human CCR6; AID 493098; 0.49% of 340,000 active; inhibition, % at 20 µM; CHO-K1 CCR6 PathHunter beta-arrestin, luminescence, CCL20-stimulated;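 active means compounds whose inhibition of the agonist-driven luminescence signal at 20 µM reaches about 50%, limit read from the data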;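 further: cells stimulated with CCL20 at 14 nM final; plate controls were DMSO with CCL20 for no effect and DMSO without agonist for full effect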
B2AR ag = human beta-2 adrenergic receptor agonism by FAP; P07550; Am2.2-beta2AR cells, FAP receptor internalization, flow cytometry; response, % (test concentration not listed); 0.43% of 340,000 active;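 active means response above a set limit, near 3 SD of response in nonfluorescent compounds, cut at about 42% in these data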
APJ antagonist = APJ receptor antagonism | inhibition, % at 20 µM | 0.32% of 330,000 active | AID 2521 | CHO-K1 APJ beta-arrestin complementation, luminescence;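 active means inhibition above about 40% at 20 µM, limit read from the data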;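 further: cells challenged with 10 nM apelin-13 agonist together with compound; plate controls were apelin-13 plus DMSO wells for no effect and DMSO wells lacking apelin-13 for full effect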
CXCR6 inh = inhibitors of human CXCR6 receptor. O00574. CHO-K1 PathHunter CXCR6 beta-arrestin, luminescence. inhibition, % at 20 µM. 0.36% of 360,000 active. AID 602244; in the data active means inhibition above about 34%, passing the limit was not always enough;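 further: antagonist mode with CXCL16 agonist at 10 nM final; 0% = 10 nM CXCL16 with DMSO and 100% = unstimulated wells without agonist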
EBI2 conf = EBI2 (human) antagonism, single concentration confirmation; shares compounds with EBI2 block; EBI2 beta-arrestin luminescence, 7a,25-OHC antagonism; inhibition, % at 5 µM; 29% of 2,400 active; AID 651997;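 active means inhibition of at least 50%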
EBI2 ag = EBI2 agonism counter-screen. activation, % at 5 µM. 2,400 tested, under 10 active. EBI2-expressing cells, agonist mode, luminescence, 60 min; 0% vehicle, 100% 7α,25-dihydroxycholesterol control. shares compounds with EBI2 block;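 active means activation of at least 50%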
bGal cs = inhibits E. coli beta-galactosidase, counter-screen for EBI2 antagonists | shares compounds with EBI2 block | purified beta-galactosidase, luminescent Galacton Star, 15 min | inhibition, % at 5 µM | 1% of 2,400 active;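 active means replicate-average signal at least 3 plate SD below neutral wells, shown as high inhibition, flagging enzyme-inhibiting false positives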;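 further: 0% = DMSO wells with enzyme and 100% = wells lacking enzyme; higher means stronger loss of beta-gal luminescence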
Numbers without * were called inactive; . = not tested or not shown. An excerpt weighted towards active compounds, which were near 1.8% of everything screened.

SMILES	APJ ag	EBI2 block	CCR6 antagonist	B2AR ag	APJ antagonist	CXCR6 inh	EBI2 conf	EBI2 ag	bGal cs
O=C(CSc1nnc(-c2ccc(O)cc2)n1Cc1ccco1)N1CCc2ccccc2C1	-1	76*	10	-1	-4	0	15	0	1
COc1ccc2nccc(/C=C/c3ccnc4ccc(OC)cc34)c2c1	-3	38*	8	-4	8	-4	-3	0	-9
CC(C)(C)NC(=O)C(c1ccc(O)cc1)N(C(=O)CCC(=O)Nc1nccs1)c1ccc(F)cc1 (centres undefined)	-2	-6	10	-2	-12	5	.	.	.
CC(C(=O)NCCS(=O)(=O)c1ccc(Cl)cc1)S(=O)(=O)c1ccc(Cl)cc1 (centres undefined)	-4	7	6	10	10	-3	.	.	.
CCSc1nc2nccnc2c(=O)[nH]1	.	8	-5	2	.	-2	.	.	.
Cc1ccc(/C=N/NC(=S)NC2CCS(=O)(=O)C2)cc1 (centres undefined)	4	44*	1	-1	17	-8	44	1	7
CC(=O)N1CCOc2ccc(S(=O)(=O)N3CCC(C(=O)NCc4ccc(C)cc4)CC3)cc21	-2	94*	4	-2	-20	5	85*	1	8
CCOC(=O)N1CCN(C(=O)c2cc3c(s2)-c2c(C)cccc2OC3)CC1	-2	91*	12	2	16	-4	87*	1	-6
Brc1cc(Br)c2nc(-c3cccs3)ccc2c1	1	12	-15	-5	-11	-7	.	.	.
CC(Oc1ccc(Br)cc1)C(=O)Nc1ccc(S(=O)(=O)NC2=NCCCCC2)cc1 (centres undefined)	.	-7	7	-4	.	3	.	.	.
Cc1ccc(Cc2c(-c3ccc(Cl)cc3)nc3c(C)cc(Br)cn23)cc1	.	3	.	.	.	1	.	.	.
Cc1cc(Cl)ccc1Oc1ncc(-c2ccc(Cl)cc2)cn1	4	60*	4	0	-21	-3	44	2	8
COc1ccc(NC(=O)/C(C#N)=C/c2c(C)nn(-c3ccc(F)cc3)c2Cl)cc1OC	5	70*	12	21	0	-2	53*	0	-13
COC(=O)Cc1ccc(NC(=O)c2ccc3c(c2)C(=O)N(Cc2ccco2)C3=O)cc1	-2	52*	10	-3	-8	-8	24	2	9
CCNC(=O)C1(C)CCCN(Cc2cccc(Oc3ccccc3)c2)C1 (centres undefined)	.	1	.	.	.	4	.	.	.
C#CCOCCOCCOCCNc1nc(N2CCN(C(=O)C(Cc3cc4ccccc4[nH]3)n3cc(C(N)Cc4ccc(O)cc4)nn3)CC2)nc(N2CCN(C(=O)C(Cc3cc4ccccc4[nH]3)n3cc(C(N)Cc4ccc(O)cc4)nn3)CC2)n1 (centres undefined)	.	.	-6	.	.	.	.	.	.
CC(=O)c1ccc(Nc2ccc(-c3ccccc3F)nn2)cc1	-2	42*	5	30	-10	-7	26	-2	-5
COc1ccc(-c2nc(N)ncc2Oc2ccccc2Br)c(O)c1	0	62*	10	14	-3	-1	23	0	4
CCc1ccc(/C=C2\SC(N3CCCC3)=NC2=O)cc1	-3	73*	1	1	-13	5	40	1	9
CCOC(=O)c1c(NC(=O)C2=C(C)NC(=S)NC2c2ccc(F)cc2)sc(C)c1C (centres undefined)	-2	82*	11	0	17	-2	53*	1	-3
Cc1ccc(-c2nc3ccc(C)cn3c2Cc2cccc(F)c2)cc1	.	43*	.	.	.	28	46	-2	-14
O=C(COc1ccc(Cl)cc1)N1CCCC1	-4	22	4	12	10	-4	.	.	.
COc1ccc(N(CC(=O)NCCSc2ccccc2)S(=O)(=O)c2ccccc2)cc1	-3	88*	11	1	-21	0	59*	2	4
COc1ccc(/C=C2\SC(N3CCCCC3)=NC2=O)cc1	1	54*	5	7	21	0	30	5	5
Clc1ccc(-c2cnc(Oc3ccccc3)nc2)cc1	-5	73*	14	-8	19	-6	46	3	4
SMILES	APJ ag	EBI2 block	CCR6 antagonist	B2AR ag	APJ antagonist	CXCR6 inh	EBI2 conf	EBI2 ag	bGal cs
COc1ccc(N(CC(=O)NCCSCc2ccc(Cl)cc2)S(C)(=O)=O)cc1Cl	-1	46*	12	-2	16	1	33	0	8
c1ccc(-c2cn(-c3ccccc3)c3ncnc(NCCCN4CCOCC4)c23)cc1	0	62*	10	-13	13	8	18	-1	-10
C=CC[C@@H](CC(=O)N[C@H](CO)Cc1ccccc1)C(=O)N[C@@H](COC(=O)[C@@H](CC=C)CC(=O)OC(C)(C)C)Cc1ccccc1	-2	20	10	-4	-10	2	.	.	.
Cc1nnc2ccc(-c3ccc(NC(=O)c4cccnc4Cl)cc3)nn12	-1	-3	5	-3	-10	1	.	.	.
Brc1ccc(-c2csc(N/N=C/c3ccco3)n2)cc1	6	6	-11	4	-43	-5	.	.	.
CCN(CC)S(=O)(=O)c1ccc(N2CCOCC2)c(NC(=O)c2ccc(N3CCCC3=O)cc2)c1	9	5	-14	-4	-22	0	.	.	.
CCCC(C)NC(=O)COc1ccc(Sc2ccc(OCC(=O)NC(C)CCC)cc2)cc1 (centres undefined)	3	43*	21	6	-7	4	27	2	-2
Cc1sc(NC(=O)c2ccco2)c(CN2CCN(c3ccccc3)CC2)c1C	-2	40*	1	-7	4	0	16	-1	-11
COC(=O)c1ccccc1NC(=O)CNCCc1ccc(OC)c(OC)c1	4	7	-3	11	7	5	.	.	.
O=C(/C=C/c1ccc2c(c1)OCO2)N1CCN(c2ccc(Cl)cc2)CC1	3	47*	-12	-8	1	-2	29	2	5
CC(CC(c1ccccc1)N1CCc2ccccc2C1)=NO (centres undefined)	.	-4	.	.	.	5	.	.	.
CCOC(=O)c1c(NC(=O)C2=C(C)NC(=S)NC2c2ccc(C)cc2)sc(C)c1C (centres undefined)	-3	92*	12	-6	9	10	48	-2	-13
